The source of these data is publication PMC6136146 (Clinical genitourinary cancer, 2018).

Each structure is given as a SMILES string. “Also recorded” adds a separate entry of the source. Numbered stars: 1 amine (or outer) side, 2 acyl side, 3 side chain; on linkers, the order of the positions; unused ones are H or OH. Square brackets hold non-standard residues; d marks the D form. Side chains are listed from the residue outwards. Peptide text beside a SMILES is read from it. * marks the point of attachment. Ethylenediamine = C(CN[*:2])N[*:1]; Hyp = O=C(O)[C@@H]1C[C@@H](O)CN1; Phg = N[C@H](C(=O)O)c1ccccc1; CO = O=C([*:1])[*:2]; Bn = c1ccc(C*)cc1

Series [1] can be described thus: Docetaxel pharmacokinetics. In kind it is in vivo, human. The note with it: docetaxel 75 mg/m2 intravenously, coadministration of SOM230; single-agent docetaxel PK not done.
Series [2] has as its system patients with metastatic castrate-resistant prostate cancer (mCRPC). Put plainly: Phase I dose escalation: dose-limiting toxicity, MTD and toxicities. Type of series: in vivo, human.
The test system of the next series is sst3. The following applies: extremely high affinity compared to octreotide; cited from earlier work.
Series [3] in a line: Pasireotide pharmacokinetics, radioimmunoassay with I-125-pasireotide. The note with it: intramuscular every 28 days. Type of series: in vivo, human. Put shortly: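 Competitive radioimmunoassay on patient samples: samples or standards incubated with I-125-pasireotide tracer and antiserum; immune complexes captured on anti-rabbit-coated magnetic beads, unbound fraction washed away, bound radioactivity read in gamma counter. Dosing: long-acting IM injection every 28 days at 40, 60 or 80 mg, with docetaxel 75 mg/m2 IV every 21 days and prednisone 5 mg orally twice daily.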

The next series concerns sst1. The following applies: extremely high affinity compared to octreotide; cited from earlier work.
The subject of a further series is sst2. The note with it: extremely high affinity compared to octreotide; cited from earlier work.
Another series relates to sst5. The note with it: extremely high affinity compared to octreotide; cited from earlier work.
Another series concerns DU145 cells. The following applies: cited from earlier work.
For another series, the system named is PC3 cells. The note with it: cited from earlier work.
A further series deals with mCRPC. The note with it: no different between the 2 arms; cited from earlier work.
Setting [4] is: 60 mg dose level, 12 patients evaluated, number of patients.

Turning to `CC(=O)O[C@@]12CO[C@@H]1C[C@H](O)[C@@]1(C)C(=O)[C@H](O)C3=C(C)[C@@H](OC(=O)[C@H](O)[C@@H](NC(=O)OC(C)(C)C)c4ccccc4)C[C@@](O)([C@@H](OC(=O)c4ccccc4)[C@H]21)C3(C)C` [Docetaxel], the “Docetaxel clearance compared with the data reported in the literature” value in series [1] is reported as 3- to 4 fold higher.

`NCCCC[C@@H]1NC(=O)[C@@H](Cc2c[nH]c3ccccc23)NC(=O)[C@H](c2ccccc2)NC(=O)[C@@H]2C[C@@H](OC(=O)NCCN)CN2C(=O)[C@H](Cc2ccccc2)NC(=O)[C@H](Cc2ccc(OCc3ccccc3)cc2)NC1=O` [Pasireotide] (cyclo([Hyp]([CO-Ethylenediamine])[Phg][dW]KY(Bn)F)): in series [2] (setting [4]), the “Dehydration, Grade 1” value was found to be 0 n; the “Dehydration, Grade 2” value is given as 0 n; the “Dehydration, Grade 3” value came to 1 n; the “Dehydration, Grade 4” value was determined as 0 n. In series [2] (setting [4]), the “Diarrhea, Grade 1” value was 2 n; the “Diarrhea, Grade 2” value was found to be 1 n; the “Diarrhea, Grade 3” value is listed as 0 n; the “Diarrhea, Grade 4” value amounted to 0 n. In series [2] (setting [4]), the “Dry Mouth, Grade 1” value was 1 n; the “Dry Mouth, Grade 2” value was determined as 0 n; the “Dry Mouth, Grade 3” value is 0 n; the “Dry Mouth, Grade 4” value is given as 0 n. Besides, in series [2] (setting [4]), the “Electrocardiogram QT Corrected Interval Prolong, Grade 1” value is recorded as 0 n; the “Electrocardiogram QT Corrected Interval Prolong, Grade 2” value was 1 n; the “Electrocardiogram QT Corrected Interval Prolong, Grade 3” value was 0 n; the “Electrocardiogram QT Corrected Interval Prolong, Grade 4” value worked out at 0 n. Further, in series [2] (setting [4]), the “Hyperglycemia, Grade 1” value was determined as 0 n; the “Hyperglycemia, Grade 2” value stood at 0 n; the “Hyperglycemia, Grade 3” value stood at 3 n; the “Hyperglycemia, Grade 4” value worked out at 0 n. In series [2] (setting [4]), the “Hyperkalemia, Grade 1” value is 0 n; the “Hyperkalemia, Grade 2” value amounted to 1 n; the “Hyperkalemia, Grade 3” value was 0 n; the “Hyperkalemia, Grade 4” value stood at 0 n. In series [2] (setting [4]), the “Hypertension, Grade 1” value worked out at 0 n; the “Hypertension, Grade 2” value was 0 n; the “Hypertension, Grade 3” value worked out at 2 n; the “Hypertension, Grade 4” value worked out at 0 n. Further, in series [2] (setting [4]), the “Hyponatremia, Grade 1” value is 0 n; the “Hyponatremia, Grade 2” value stood at 0 n; the “Hyponatremia, Grade 3” value worked out at 1 n; the “Hyponatremia, Grade 4” value amounted to 0 n. Besides, in [2] (setting [4]), the “Hypophosphatemia, Grade 1” value worked out at 0 n; the “Hypophosphatemia, Grade 2” value was determined as 0 n; the “Hypophosphatemia, Grade 3” value was 3 n; the “Hypophosphatemia, Grade 4” value is listed as 0 n. In addition, in series [2] (setting [4]), the “Hypotension, Grade 1” value was 0 n; the “Hypotension, Grade 2” value turned out to be 0 n; the “Hypotension, Grade 3” value turned out to be 1 n; the “Hypotension, Grade 4” value stood at 0 n. Further, in series [2] (setting [4]), the “Injection Site Reaction, Grade 1” value came to 1 n; the “Injection Site Reaction, Grade 2” value came out at 0 n; the “Injection Site Reaction, Grade 3” value stood at 0 n; the “Injection Site Reaction, Grade 4” value turned out to be 0 n. In series [2] (setting [4]), the “Rash Acneiform, Grade 1” value came out at 1 n; the “Rash Acneiform, Grade 2” value was 0 n; the “Rash Acneiform, Grade 3” value was determined as 0 n; the “Rash Acneiform, Grade 4” value came out at 0 n. Also, in series [2] (setting [4]), the “Urinary Frequency, Grade 1” value is given as 1 n; the “Urinary Frequency, Grade 2” value came out at 0 n; the “Urinary Frequency, Grade 3” value amounted to 0 n; the “Urinary Frequency, Grade 4” value was 0 n. In addition, the “Grade 4 or 5 toxicities” value in [2] (60 mg dose, twelve patients evaluated) is “None of the patients experienced Grade 4 or 5 toxicities”. Moreover, in series [2] (80-mg dose level of pasireotide), the Dose-limiting toxicities observed entry was “Grade 4 hyperglycemia unresponsive to therapy and Grade 4 neutropenia lasting for > 7 days in 1 patient each; also recorded: One patient had Grade 4 amylase elevation and the other had Grade 3 hyperglycemia requiring hospitalization”. The “Hospitalizations because of hyperglycemia probably or definitely related to SOM230” value in [2] (in vivo) is “Three”. The “Binding to sst3” value in the series with sst3 is on record as “binds”. The “Steady state established in most patients” value in [3] was at most 57 days. Besides, in the series on sst1, the “Binding to sst1” value is given as “binds”. The “Binding to sst2” value in the series on sst2 is recorded as “binds”. The “Binding to sst5” value in the series on sst5 is “binds”. For the same compound, the “Growth factors in DU145 cells” value in the series on DU145 cells was “decreased transforming growth factor-β and basic fibroblast growth factor”. Besides, in the series on PC3 cells, the “Growth factor secretion in PC3 cells” value is “reduced secretion of stem cell factor and platelet-derived growth factor”.

For the compound `C[C@]12CC[C@@H]3c4ccc(OC(=O)N(CCCl)CCCl)cc4CC[C@H]3[C@@H]1CC[C@@H]2O` [estramustine], the “Median OS” value in the series with mCRPC is on record as 18 months.
